According to ChEMBL document CHEMBL1147971, “Evaluation of N-(phenylmethyl)-4-[5-(phenylmethyl)-4,5,6,7-tetrahydro-1H-imidazo[4,5-c]pyridin-4-yl]benzamide inhibitors of Mycobacterium tuberculosis growth” (Bioorg Med Chem Lett, 2007):
Values after ≈ are worked out from the molar mass of the structure shown. Active and inactive are the calls of the source. No cut-off for these calls is given here.

How the values were obtained:
[1] = tested on: Mycobacterium tuberculosis; assay: Antibacterial activity against Mycobacterium tuberculosis; type: functional
Procedure, shortened: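 M. tuberculosis broth cultures grown in 96-well microtitre plates with drug. Growth read indirectly by metabolic reduction of fluorescent Alamar blue. MIC taken as the minimum drug concentration giving 50% inhibition of growth.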

[2] = Permeability across artificial cell membrane; type: ADME; conditions: for Papp: not told, read-out: permeability
Procedure, shortened: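 High-throughput artificial membrane assay measuring passive diffusion of compound across a phospholipid monolayer.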

Staphylococcus aureus = assay: Antibacterial activity against Staphylococcus aureus ATCC 29213; type: functional, organism-based
[3] = Cytotoxicity against HEPG2 cells; type: cell-based; conditions: human; for cytotoxicity: read-out: Inhibition; for CC50: read-out: TC50 (the source's name)
[4] = Mycobacterium tuberculosis, read-out: MIC

Compound	MIC [1, 4] [µM]	cytotoxicity [3] [%]	CC50 [3] [µM]	other results
COc1ccc(CNC(=O)c2ccc(C3c4nc[nH]c4CCN3Cc3cccc(Cl)c3)cc2)cc1 (stereo in doubt; 9d)	63 (≈ 30.7 µg/mL)			Papp [2]: 21 ×10⁻⁶ cm/s
COc1ccc(CNC(=O)c2ccc(C3c4nc[nH]c4CCN3Cc3cccc(Cl)c3Cl)cc2)cc1 (stereo in doubt; 9a)				Papp [2]: 8 ×10⁻⁶ cm/s
COc1ccc(CNC(=O)c2ccc(C3c4nc[nH]c4CCN3Cc3cc(OC)c(OC)cc3OC)cc2)cc1 (configuration not stated)	63 (≈ 34.2 µg/mL)	20	> 11.5	Activity (Staphylococcus aureus): Active
COc1ccc(CNC(=O)c2ccc(C3c4nc[nH]c4CCN3c3ccc4ccccc4c3)cc2)cc1 (configuration not stated)	32 (≈ 15.6 µg/mL)	25	> 12.4	
O=C(NCc1ccccc1)c1ccc(C2c3nc[nH]c3CCN2Cc2cccc(Cl)c2Cl)cc1 (configuration not stated)	32 (≈ 15.7 µg/mL)			
COc1ccc(CNC(=O)c2ccc(C3c4nc[nH]c4CCN3Cc3cccc(Cl)c3Cl)cc2)cc1 (stereo in doubt; 9b)				MIC [1]: 63 µM (≈ 32.9 µg/mL); permeability [2]: 8 ×10⁻⁶ cm/s
COc1ccc(CNC(=O)c2ccc(C3c4nc[nH]c4CCN3Cc3cccc(Cl)c3)cc2)cc1 (stereo in doubt; 8f)		25	> 12.8	
O=C(NCc1ccccc1)c1ccc(C2c3nc[nH]c3CCN2c2ccc3ccccc3c2)cc1 (configuration not stated)	16 (≈ 7.34 µg/mL)	> 20	> 13.2	
COc1ccc(CNC(=O)c2ccc(C3c4nc[nH]c4CCN3Cc3cccc(Cl)c3)cc2)cc1 (stereo in doubt; 9c)				MIC [1]: 32 µM (≈ 15.6 µg/mL); permeability [2]: 21 ×10⁻⁶ cm/s
O=C(NCc1ccccc1)c1ccc(C2c3nc[nH]c3CCN2Cc2cccc(Cl)c2)cc1 (configuration not stated)	32 (≈ 14.6 µg/mL)			
COc1ccc(CNC(=O)c2ccc(C3c4nc[nH]c4CCN3Cc3cccc(Cl)c3Cl)cc2)cc1 (stereo in doubt; 8e)	32 (≈ 16.7 µg/mL)			
